Columns and labels:
Type in all cases: functional
[1] = system: UO-31; test: Anticancer activity against human UO31 cells assessed as growth inhibition
Summary of the method: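 The value is GI50, the molar concentration causing 50% inhibition of net cell growth, reported as pGI50 (−log molar).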

[2] = system: DU-145; test: Anticancer activity against human DU145 cells assessed as growth inhibition
Summary of the method: (§1)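 NCI in vitro disease-oriented human tumor cell screen, about 60 lines. Growth inhibition read as pGI50, the -log of the molar concentration inhibiting 50% net cell growth. A mean graph midpoint is the arithmetic mean over all tested lines. Where the effect was not reached within the concentration interval, the highest tested concentration was used.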

[3] = system: HCT-116; test: Anticancer activity against human HCT116 cells assessed as growth inhibition; summary of the method: as §1
[4] = system: HCC 2998; test: Anticancer activity against human HCC2998 cells assessed as growth inhibition; summary of the method: as §1
[5] = system: OVCAR-4; test: Anticancer activity against human OVCAR4 cells assessed as growth inhibition; summary of the method: as §1
[6] = system: RXF 393; test: Anticancer activity against human RXF393 cells assessed as growth inhibition; summary of the method: as §1
[7] = system: IGROV-1; test: Anticancer activity against human IGROV1 cells assessed as growth inhibition; summary of the method: as §1
[8] = system: SF-268; test: Anticancer activity against human SF268 cells assessed as growth inhibition; summary of the method: as §1
[9] = system: TK-10; test: Anticancer activity against human TK10 cells assessed as growth inhibition; summary of the method: as §1
[10] = system: CAKI-1; test: Anticancer activity against human CAKI1 cells assessed as growth inhibition; summary of the method: as §1
[11] = system: PC-3; test: Anticancer activity against human PC3 cells assessed as growth inhibition; summary of the method: as §1
[12] = system: OVCAR-5; test: Anticancer activity against human OVCAR5 cells assessed as growth inhibition; summary of the method: as §1
[13] = system: HOP-92; test: Anticancer activity against human HOP92 cells assessed as growth inhibition; summary of the method: as §1
[14] = system: HT-29; test: Anticancer activity against human HT29 cells assessed as growth inhibition; summary of the method: as §1
[15] = system: SR; test: Anticancer activity against human SR cells assessed as growth inhibition; summary of the method: as §1
[16] = system: OVCAR-8; test: Anticancer activity against human OVCAR8 cells assessed as growth inhibition; summary of the method: as §1
[17] = system: BT-549; test: Anticancer activity against human BT549 cells assessed as growth inhibition; summary of the method: as §1
[18] = system: OVCAR-3; test: Anticancer activity against human OVCAR-3 cells assessed as growth inhibition; summary of the method: as §1
[19] = system: NCI-H226; test: Anticancer activity against human NCI-H226 cells assessed as growth inhibition; summary of the method: as §1
[20] = system: SW-620; test: Anticancer activity against human SW620 cells assessed as growth inhibition; summary of the method: as §1
[21] = system: KM12; test: Anticancer activity against human KM12 cells assessed as growth inhibition; summary of the method: as §1
[22] = system: M14; test: Anticancer activity against human M14 cells assessed as growth inhibition; summary of the method: as §1
[23] = system: NCI-H23; test: Anticancer activity against human NCI-H23 cells assessed as growth inhibition; summary of the method: as §1
[24] = system: COLO 205; test: Anticancer activity against human COLO 205 cells assessed as growth inhibition; summary of the method: as §1
[25] = system: SF-295; test: Anticancer activity against human SF295 cells assessed as growth inhibition; summary of the method: as §1
[26] = system: RPMI-8226; test: Anticancer activity against human RPMI8226 cells assessed as growth inhibition; summary of the method: as §1
[27] = read-out: Log LC50 (the source's name) (converted)

C[As](C)SCC(COC(=O)C(Cl)c1ccccc1)OC(=O)C(Cl)c1ccccc1 (stereo unspecified)
GI50 [1]: 5.37 µM
CC50 [1, 27]: > 100 µM
GI50 [2]: 4.27 µM
CC50 [2, 27]: 58.9 µM
GI50 [3]: 0.407 µM
CC50 [3, 27]: 4.9 µM
GI50 [4]: 1.55 µM
CC50 [4, 27]: 8.13 µM
GI50 [5]: 1.26 µM
CC50 [5, 27]: > 100 µM
GI50 [6]: 0.363 µM
CC50 [6, 27]: 36.3 µM
GI50 [7]: 4.47 µM
CC50 [7, 27]: > 100 µM
GI50 [8]: 3.16 µM
CC50 [8, 27]: 56.2 µM
GI50 [9]: 0.112 µM
CC50 [9, 27]: 2.69 µM
GI50 [10]: 0.347 µM
CC50 [10, 27]: 30.2 µM
GI50 [11]: 0.55 µM
CC50 [11, 27]: 47.9 µM
GI50 [12]: 3.55 µM
CC50 [12, 27]: 37.2 µM
GI50 [13]: 0.162 µM
CC50 [13, 27]: 40.7 µM
GI50 [14]: 0.813 µM
CC50 [14, 27]: > 100 µM
GI50 [15]: 1.41 µM
CC50 [15, 27]: > 100 µM
GI50 [16]: 4.07 µM
CC50 [16, 27]: > 100 µM
GI50 [17]: 2.45 µM
CC50 [17, 27]: 64.6 µM
GI50 [18]: 0.178 µM
CC50 [18, 27]: 3.24 µM
GI50 [19]: 26.9 µM
CC50 [19, 27]: 67.6 µM
GI50 [20]: 0.617 µM
CC50 [20, 27]: > 100 µM
GI50 [21]: 1.2 µM
CC50 [21, 27]: 30.9 µM
GI50 [22]: 0.603 µM
CC50 [22, 27]: 34.7 µM
GI50 [23]: 0.741 µM
CC50 [23, 27]: 22.9 µM
GI50 [24]: 0.363 µM
CC50 [24, 27]: > 100 µM
GI50 [25]: 3.63 µM
CC50 [25, 27]: 43.7 µM
GI50 [26]: 0.316 µM

Reference: ChEMBL document CHEMBL1147176, “Synthesis of S-dialkylarsino-3-mercapto-1,2-propanediols and evaluation of their anticancer activity” (2007)
